Experimental data: paper PMC3190583 (Journal of clinical pharmacology, 2010)
Read-outs that look alike come from different tables or passages of the source. Marks after values point to notes of the source that are not given here.

Assays:
[1] = Single-dose pharmacokinetics of pantoprazole delayed-release tablet, study 1; format: in vivo, human; conditions: for AUC / CL/F / Cmax / Tmax / Vd/F / half-life: human, plasma, po; for tlag: study 1, 6-11 y, median (range)
[2] = Single-dose pharmacokinetics of pantoprazole delayed-release tablet, study 2; format: in vivo, human; conditions: for AUC / CL/F / Cmax / Tmax / Vd/F / half-life: human, plasma, po; for tlag: study 2, 12-16 y, median (range)
[3] = Safety and tolerability, on-treatment adverse events, study 1; format: in vivo, human; conditions: for Abdominal pain / Accidental injury / Fever / Headache / Otitis media / Upper respiratory infection: on-treatment AE; for Abdominal pain / Accidental injury / Fever / Headache / Otitis media / Upper respiratory infection / Any AE: patients (percent); for Any AE: on-treatment
Procedure, shortened: (§1)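 Patients randomized 1:1 to 20 or 40 mg delayed-release tablet once daily: about 28 days in study 1, at least 5 consecutive doses in study 2. On-treatment AEs were those occurring during dosing or within 48 h of the last dose. Vital signs were taken 2 h predose and 2, 8 and 12 h postdose on day 1. Physical exam and labs were done on the multiple-dose PK day. Telephone AE follow-up came 14 days after completion.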

[4] = Safety and tolerability, on-treatment adverse events, study 2; format: in vivo, human; conditions: for Abdominal pain / Accidental injury / Fever / Headache / Otitis media: on-treatment AE; for Abdominal pain / Accidental injury / Fever / Headache / Otitis media / Any AE: patients (percent); for Any AE: on-treatment
Procedure, shortened: as §1

[5] = adults; cited from earlier work
[6] = neonates; cited from earlier work
[7] = study 1, 20 mg once daily (n = 11)
[8] = study 1, 40 mg once daily (n = 13)
[9] = study 1, 20 or 40 mg once daily
[10] = study 1, total of both doses (n = 24)
[11] = study 2, 20 mg once daily (n = 11)
[12] = study 2, 40 mg once daily (n = 11)
[13] = study 2, 20 or 40 mg once daily
[14] = study 2, total of both doses (n = 22)

Work on `COc1ccnc(C[S+]([O-])c2nc3ccc(OC(F)F)cc3[nH]2)c1OC` (centres unmarked) [pantoprazole] yielded an AUC ([1]; 20 mg) of 2500 ± 2100 ng·h/mL, a CL/F ([1]; 20 mg) of 6.83 mL/min/kg and a Cmax ([1]; 20 mg) of 1600 ± 1200 ng/mL. For the same molecule, the Tmax ([1]; 20 mg) was 2 h, the Vd/F ([1]; 20 mg) was 0.43 ± 0.3 L/kg and the half-life ([1]; 20 mg) was 0.8 ± 0.2 h. The AUC ([1]; 40 mg) was 3800 ± 1800 ng·h/mL, the CL/F ([1]; 40 mg) was 6.67 mL/min/kg and the Cmax ([1]; 40 mg) was 2100 ± 1300 ng/mL. For the same molecule, the Tmax ([1]; 40 mg) was 2 h, the Vd/F ([1]; 40 mg) was 0.4 ± 0.27 L/kg and the half-life ([1]; 40 mg) was 0.7 ± 0.2 h. The tlag ([1]; single oral 20 mg tablet, n = 10) was 1.0 (0.5, 2.0) h, the tlag ([1]; single oral 40 mg tablet, n = 12) was 0.8 (0, 1.0) ^b h and the “concentration of pantoprazole at 12 hours after the first dose” value ([1]; study 1, all patients, 20 or 40 mg, lower limit of quantitation 10 ng/mL) was “below the lower limit of quantitation”. For the same molecule, the AUC ([2]; 20 mg) was 1300 ± 600 ng·h/mL, the CL/F ([2]; 20 mg) was 4.67 mL/min/kg and the Cmax ([2]; 20 mg) was 900 ± 500 ng/mL. The Tmax ([2]; 20 mg) was 1.5 h, the Vd/F ([2]; 20 mg) was 0.32 ± 0.22 L/kg and the half-life ([2]; 20 mg) was 0.8 ± 0.3 h. The AUC ([2]; 40 mg) was 4300 ± 3100 ng·h/mL, the CL/F ([2]; 40 mg) was 3 mL/min/kg and the Cmax ([2]; 40 mg) was 2200 ± 1400 ng/mL. The Tmax ([2]; 40 mg) was 2 h, the Vd/F ([2]; 40 mg) was 0.21 ± 0.06 L/kg and the half-life ([2]; 40 mg) was 0.9 ± 0.3 h. The tlag ([2]; single oral 20 mg tablet, n = 9) was 1.0 (0, 2.5) ^c h, the tlag ([2]; single oral 40 mg tablet, n = 11) was 1.0 (0, 8) h and the Abdominal pain [3, 7] was 3 (27.3). For the same molecule, the Accidental injury [3, 7] was 1 (9.1), the Fever [3, 7] was 1 (9.1) and the Headache [3, 7] was 1 (9.1). The Otitis media [3, 7] was 2 (18.2), the Upper respiratory infection [3, 7] was 2 (18.2) and the “Any AE” value [3, 7] was 9 (81.8). For the same molecule, the Abdominal pain [3, 8] was 1 (7.7), the Accidental injury [3, 8] was 1 (7.7) and the Fever [3, 8] was 1 (7.7). For the same molecule, the Headache [3, 8] was 2 (15.4), the Otitis media [3, 8] was 0 and the Upper respiratory infection [3, 8] was 0. For the same molecule, the “Any AE” value [3, 8] was 7 (53.8), the “ECG, QTc changes” value [3, 9] was “no abnormal QTc changes” and the “serious AEs” value [3, 9] was “no serious AEs”. The “severity of all AEs” value [3, 9] was “mild or moderate”, the Abdominal pain [3, 10] was 4 (16.7) and the Accidental injury [3, 10] was 2 (8.3). For the same molecule, the Fever [3, 10] was 2 (8.3), the Headache [3, 10] was 3 (12.5) and the Otitis media [3, 10] was 2 (8.3). The Upper respiratory infection [3, 10] was 2 (8.3), the “Any AE” value [3, 10] was 16 (66.7) and the Abdominal pain [4, 11] was 0. For the same molecule, the Accidental injury [4, 11] was 0, the Fever [4, 11] was 0 and the Headache [4, 11] was 0. The Otitis media [4, 11] was 0, the “Any AE” value [4, 11] was 2 (18.2) and the Abdominal pain [4, 12] was 2 (18.2). The Accidental injury [4, 12] was 0, the Fever [4, 12] was 1 (9.1) and the Headache [4, 12] was 1 (9.1). The Otitis media [4, 12] was 0, the “Any AE” value [4, 12] was 4 (36.4) and the “ECG, QTc changes” value [4, 13] was “no abnormal QTc changes”. For the same molecule, the “serious AEs” value [4, 13] was “no serious AEs”, the “severity of all AEs” value [4, 13] was “mild or moderate” and the Abdominal pain [4, 14] was 2 (9.1). The Accidental injury [4, 14] was 0, the Fever [4, 14] was 1 (4.5) and the Headache [4, 14] was 1 (4.5). The Otitis media [4, 14] was 0, the “Any AE” value [4, 14] was 6 (27.3) and the “accumulation on repeated once-daily dosing” value [5] was “does not result in accumulation”. For the same molecule, the half-life [5] was “approximately 1 hour” and the “mean CL/F” value [6] was 3.67 mL/min/kg.
